Measurements as given in ChEMBL document CHEMBL3272018, “Synthesis of aziridinylallylaminophosphine oxides and sulfides as potential adjuvant cancer chemotherapeutic agents” (J Med Chem, 1976).
Activity calls are given as the source filed them. No cut-off for these calls is given here.

How the values were obtained:
[1] = Toxicity in rat allografted with rat Walker 256 cells intramuscularly; assay type: organism-based
[2] = test system: L1210; assay: In vivo antitumor activity against mouse L1210 cells in prognostic scoring system […] at 5 mg/kg, qd administered for 15 days relative to control; assay type: functional; conditions: L1210, 360 h, read-out: TGI
[3] = test system: W256; assay: Antitumor activity against rat Walker 256 cells intramuscularly allografted in rat assessed as tumor growth inhibition; assay type: functional; conditions: W256, im
Procedure, shortened: (§1)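 Dosed once daily for 5 days. Response is tumor progression in treated (T) versus untreated control (C) animals, expressed as T/C percentage. Host weight change is reported as the average net weight change of the test group minus that of the controls, in grams.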

[4] = test system: W256; assay: Antitumor activity against cytoxan-resistant rat Walker 256 cells intramuscularly allografted in rat assessed as tumor growth inhibition at 12 mg/kg, qd administered for 5 days relative to control; assay type: functional; conditions: W256, im, 120 h, route intramuscular, read-out: TGI; procedure, shortened: as §1
[5] = test system: L1210; assay: In vivo antitumor activity against mouse L1210 cells in prognostic scoring system assessed as survival rate at 3 mg/kg, qd administered for 15 days; assay type: functional, organism-based; design: dose 3 mg/kg
Procedure, shortened: (§2)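 L1210 leukaemia in mice, run as an ascites tumour system. Injections were once daily for 9 or 15 days, or as a single dose. Response is the increase in survival time, given as T/C %, treated over untreated controls; a larger value means more activity. Weight change is the treated-group mean minus the control-group mean, in grams.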

[6] = test system: W256; assay: Antitumor activity against cytoxan-resistant rat Walker 256 cells intramuscularly allografted in rat assessed as tumor growth inhibition at 25 mg/kg, qd administered for 5 days relative to control; assay type: functional; conditions: W256, im, 120 h, route intramuscular, read-out: TGI; procedure, shortened: as §1
[7] = test system: W256; assay: Antitumor activity against cytoxan-resistant rat Walker 256 cells intramuscularly allografted in rat assessed as survival rate at 12 mg/kg, qd administered for 5 days; assay type: functional, organism-based; design: dose 12 mg/kg
Procedure, shortened: (§3)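 Rats bearing Walker 256 carcinoma as a solid tumor; lines 1-8 use a cytoxan-resistant Walker 256 subline. Dosed once daily for 5 days. Treated (T) and untreated control (C) groups are compared, and the response is given as T/C percentage, reflecting increase in survival time. Host weight change is the average weight change of the test group minus that of the controls, in grams.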

[8] = test system: W256; assay: Antitumor activity against rat Walker 256 cells intramuscularly allografted in rat assessed as tumor growth inhibition at 12 mg/kg, qd administered for 5 days relative to control; assay type: functional; conditions: W256, im, 120 h, route intramuscular, read-out: TGI
Procedure, shortened: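 Walker 256 carcinoma grown as a solid tumour in rats, with one injection daily for 5 days. Response is given as T/C %, the treated-group measure over the untreated-control tumour measure; a smaller value means more activity. Host toxicity is the mean net weight change of treated minus control animals, in grams.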

[9] = test system: L1210; assay: In vivo antitumor activity against mouse L1210 cells in prognostic scoring system assessed as survival rate at 5 mg/kg, qd administered for 15 days; assay type: functional, organism-based; design: dose 5 mg/kg; procedure, shortened: as §2
[10] = test system: Rattus norvegicus; assay: Toxicity in rat allografted with cytoxan-resistant rat Walker 256 cells intramuscularly assessed as change in body weight at 12 mg/kg, qd administered for 5 days; assay type: organism-based; design: dose 12 mg/kg, route intramuscular; conditions: in vivo, im, 120 h
Procedure, shortened: (§4)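 Walker 256 carcinoma solid-tumour system in rats (parent line, or the line resistant to cytoxan). Dosing was one injection per day for 5 days. Toxicity was taken as the average net body-weight change of the treated group minus the average net weight change of the untreated tumour-bearing controls, in grams.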

[11] = test system: Rattus norvegicus; assay: Toxicity in rat allografted with cytoxan-resistant rat Walker 256 cells intramuscularly assessed as change in body weight at 3 mg/kg, qd administered for 5 days; assay type: organism-based; design: dose 3 mg/kg, route intramuscular; conditions: in vivo, im, 120 h; procedure, shortened: as §4
[12] = test system: Rattus norvegicus; assay: Toxicity in rat allografted with cytoxan-resistant rat Walker 256 cells intramuscularly assessed as change in body weight at 25 mg/kg, qd administered for 5 days; assay type: organism-based; design: dose 25 mg/kg, route intramuscular; conditions: in vivo, im, 120 h; procedure, shortened: as §4
[13] = test system: Rattus norvegicus; assay: Toxicity in rat allografted with rat Walker 256 cells intramuscularly assessed as change in body weight at 12 mg/kg, qd administered for 5 days; assay type: organism-based; design: dose 12 mg/kg, route intramuscular; conditions: in vivo, im, 120 h; procedure, shortened: as §4
[14] = test system: W256; assay: Antitumor activity against cytoxan-resistant rat Walker 256 cells intramuscularly allografted in rat assessed as tumor growth inhibition at 3 mg/kg, qd administered for 5 days relative to control; assay type: functional; conditions: W256, im, 120 h, route intramuscular, read-out: TGI; procedure, shortened: as §1
[15] = test system: W256; assay: Antitumor activity against cytoxan-resistant rat Walker 256 cells intramuscularly allografted in rat assessed as tumor growth inhibition at 6 mg/kg, qd administered for 5 days relative to control; assay type: functional; conditions: W256, im, 120 h, route intramuscular, read-out: TGI; procedure, shortened: as §1
[16] = test system: L1210; assay: In vivo antitumor activity against mouse L1210 cells in prognostic scoring system assessed as survival rate at 7 mg/kg, qd administered for 15 days; assay type: functional, organism-based; design: dose 7 mg/kg; procedure, shortened: as §2
[17] = test system: L1210; assay: In vivo antitumor activity against mouse L1210 cells in prognostic scoring system assessed as survival rate at 11 mg/kg, qd administered for 15 days; assay type: functional, organism-based; design: dose 11 mg/kg; procedure, shortened: as §2
[18] = test system: W256; assay: Antitumor activity against rat Walker 256 cells intramuscularly allografted in rat assessed as survival rate at 12 mg/kg, qd administered for 5 days; assay type: functional, organism-based; design: dose 12 mg/kg; procedure, shortened: as §3
[19] = Therapeutic index, ratio of LD50 for rat allografted with rat Walker 256 cells to ED10 for antitumor activity against rat Walker 256 cells intramuscularly allografted in rat; assay type: cell-based; conditions: read-out: TI
Procedure, shortened: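 Therapeutic index is LD50/ED10 in the Walker 256 solid tumour system. ED10 is the dose giving a 10% tumour weight reduction, with values extrapolated from dose-response data.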

[20] = test system: W256; assay: Antitumor activity against cytoxan-resistant rat Walker 256 cells intramuscularly allografted in rat assessed as survival rate at 25 mg/kg, qd administered for 5 days; assay type: functional, organism-based; design: dose 25 mg/kg; procedure, shortened: as §3
[21] = test system: Rattus norvegicus; assay: Toxicity in rat allografted with cytoxan-resistant rat Walker 256 cells intramuscularly assessed as change in body weight at 6 mg/kg, qd administered for 5 days; assay type: organism-based; design: dose 6 mg/kg, route intramuscular; conditions: in vivo, im, 120 h; procedure, shortened: as §4
[22] = test system: W256; assay: Antitumor activity against cytoxan-resistant rat Walker 256 cells intramuscularly allografted in rat assessed as survival rate at 3 mg/kg, qd administered for 5 days; assay type: functional, organism-based; design: dose 3 mg/kg; procedure, shortened: as §3
[23] = test system: W256; assay: Antitumor activity against cytoxan-resistant rat Walker 256 cells intramuscularly allografted in rat assessed as survival rate at 6 mg/kg, qd administered for 5 days; assay type: functional, organism-based; design: dose 6 mg/kg; procedure, shortened: as §3

Question: With `C=CCN(CC=C)P(=O)(N(CC=C)CC=C)N1CC1` as the molecule, how does the LD50 [1] read?
Answer: The LD50 was 75 mg/kg.

Question: And the inhibition in vivo at 5 mg/kg [2]?
Answer: The inhibition in vivo at 5 mg/kg was 155%.

Question: What about the ED10 [3] of the same molecule?
Answer: Its ED10 is 2.5 mg/kg.

Question: What about the inhibition in vivo at 12 mg/kg [4] of the same molecule?
Answer: Its inhibition in vivo at 12 mg/kg is 66%.

Question: What about the Activity [5] of the same molecule?
Answer: Its Activity is “Active”.

Question: And the inhibition in vivo at 25 mg/kg [6]?
Answer: Its inhibition in vivo at 25 mg/kg is 52%.

Question: And the Activity [7]?
Answer: Its Activity is “Active”.

Question: And the inhibition in vivo at 12 mg/kg [8]?
Answer: The inhibition in vivo at 12 mg/kg was 0%.

Question: What about the Activity [9] of the same molecule?
Answer: Its Activity is “Active”.

Question: And the Activity [10]?
Answer: The Activity was -4 g.

Question: And the Activity [11]?
Answer: The Activity was -1 g.

Question: What about the Activity [12] of the same molecule?
Answer: The Activity was -28 g.

Question: And the Activity [13]?
Answer: The Activity was -1 g.

Question: And the inhibition in vivo at 3 mg/kg [14]?
Answer: Its inhibition in vivo at 3 mg/kg is 84%.

Question: What about the inhibition in vivo at 6 mg/kg [15] of the same molecule?
Answer: The inhibition in vivo at 6 mg/kg was 70%.

Question: And the Activity [16]?
Answer: The Activity was “Active”.

Question: What about the Activity [17] of the same molecule?
Answer: The Activity was “Active”.

Question: And the Activity [18]?
Answer: The Activity was “Active”.

Question: What about the selectivity ratio [19] of the same molecule?
Answer: The selectivity ratio was 30.

Question: And the Activity [20]?
Answer: The Activity was “Active”.

Question: What about the Activity [21] of the same molecule?
Answer: Its Activity is -7 g.

Question: What about the Activity [22] of the same molecule?
Answer: Its Activity is “Active”.

Question: What about the Activity [23] of the same molecule?
Answer: Its Activity is “Active”.
